We go through eleven compounds from ChEMBL document CHEMBL1151913, “Preparation of novel (Z)-4-ylidenebenzo[b]furo[3,2-d][1,3]oxazines and their biological activity” (2009).

Usually GI50 stands for the concentration giving 50% growth inhibition.

Calls of active or inactive are those of the source. No cut-off for these calls is given here.

Assay [1] concerns MCF7. The assay can be described thus: Growth inhibition of human MCF7 cells after 72 hrs by Alamar Blue assay. The format is functional. Conditions: MCF7, 72 h. The essentials:
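MCF-7 grown in E-MEM with 10% FCS and antibiotic-antimycotic; 1 × 10^4 cells/well seeded, 24 h at 37 °C, 5% CO2; medium replaced with drug-containing medium (final DMSO ≤0.25%) in triplicate wells, 72 h continuous exposure; alamarBlue added for further 3 h.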
A general note: The colour change of resazurin is a common sign of viable cells or microbes.

Assay [2] relates to MIA PaCa-2. The assay can be described thus: Growth inhibition of human MIAPaCa2 cells after 72 hrs by Alamar Blue assay. In kind it is functional. The conditions noted are these: MIA PaCa-2, 72 h. The essentials: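 MIA PaCa-2 grown in D-MEM with 10% FCS and antibiotic-antimycotic; 1 × 10^4 cells/well seeded, 24 h at 37 °C, 5% CO2; medium replaced with drug-containing medium (final DMSO ≤0.25%) in triplicate wells, 72 h continuous exposure; alamarBlue added for further 3 h.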

Assay [3] has as its system Osteoblast. Description: Anti-osteoclastic bone resorption activity in ddY mouse calvarial osteoblasts assessed as inhibition of PGE2-stimulated resorption pit formation relative to 17-beta-estradiol. In kind it is functional, cell-based. The essentials: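 Osteoclasts generated by 7-day coculture of preconfluent calvarial osteoblasts (1–2 day old ddY mice) with fresh bone marrow cells (5 week-old male ddY mice) on collagen-coated dish in α-MEM (pH 7.0), 10% FCS, 10 nM calcitriol, 1.0 μM PGE2; collagenase-released cells plated on dentin slices with 10 nM E2 or compounds, 2 days; pits counted after toluidine blue staining.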

As to `COc1cccc2c3c(oc12)/C(=C/C=C/C(=O)N1CCOCC1)OC(/C=C/c1ccccc1)=N3`, the GI50 in assay [1] is over 10 µM; in assay [2], 5.34 µM.
In the same order, the values of `CCOC(=O)/C=C/C=C1\OC(/C=C(\Cl)c2ccc(Cl)cc2)=Nc2c1oc1ccc(Br)cc21` are over 10 µM and over 10 µM.
Turning to `CCOP(=O)(OCC)/C(=C/C=C1\OC(/C=C/c2ccccc2)=Nc2c1oc1ccc(Br)cc21)c1ccc(Cl)cc1`, the outcome in assay [3] was Active.
For the compound `COc1ccc(CCNC(=O)/C=C/C=C2\OC(/C=C/c3ccccc3)=Nc3c2oc2ccc(Br)cc32)cc1OC`, in assay [3], the outcome was inactive.
Take `C/C=C/C1=Nc2c(oc3ccc(Br)cc23)/C(=C/C=O)O1`: in assay [3], the outcome was inactive.
Consider `CCN(CC)C(=O)/C=C/C=C1\OC(/C=C/c2ccccc2)=Nc2c1oc1ccc(Br)cc21`, for which the outcome in assay [3] was inactive.
`COc1cccc2c3c(oc12)/C(=C/C=O)OC(/C=C/C=C(/Cl)c1ccc(F)cc1)=N3`: the GI50 in assay [1] was 7.14 µM; in assay [2] it was over 10 µM.
Consider `O=C/C=C1\OC(/C=C/c2ccccc2)=Nc2c1oc1ccc(Br)cc21`, for which, in assay [3], the outcome was inactive.
Still for that read-out and setting: with `O=C(/C=C/C=C1\OC(/C=C/c2ccccc2)=Nc2c1oc1ccc(Br)cc21)N1CCOCC1` the entry was “inactive”.
On the same count and under the same terms, with `CCOC(=O)/C=C/C=C1\OC(/C=C/c2ccccc2)=Nc2c1oc1ccc(Br)cc21` the entry was “Active”.
With `O=c1[nH]cc(F)c(=O)[nH]1` [FLUOROURACIL], the GI50 in assay [1] and in assay [2] was over 10 µM each time.
